Active and inactive are the calls of the source. The calls are words filed in the database; no cut-off is given here.

Consider ten compounds from ChEMBL document CHEMBL1152792, “Synthesis and anticonvulsant activity of amino acid-derived sulfamides” (J Med Chem, 2009).

The subject of data set [1] is Mus musculus. The experiment in a line: Anticonvulsant activity in albino mouse at 100 mg/kg, ip after 0.5 hrs by PTZ test. The class given is functional, organism-based. On the set-up: dose 100 mg/kg. The gist of the method:
(§1)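 NIH Anticonvulsant Drug Development (ADD) program phase I screen in adult male albino mice (18–23 g). Compound given ip in 30% PEG 400 and 10% water at 0.01 mL/g body weight. Seizures were induced electrically (MES) or chemically (PTZ), and animals were tested 0.5 and 4 h after dosing. Result scored as protected/tested animals.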

For data set [2], the system named is Mus musculus. The data set is described as follows: Anticonvulsant activity in albino mouse at 300 mg/kg, ip after 4 hrs by PTZ test. The format is functional, organism-based. More on the design: dose 300 mg/kg. The gist of the method: as §1
Data set [3] concerns Mus musculus. The experiment in a line: Anticonvulsant activity in albino mouse at 300 mg/kg, ip after 0.5 hrs by PTZ test. The class given is functional, organism-based. On the set-up: dose 300 mg/kg. The gist of the method:
as §1

For data set [4], the system named is Mus musculus. The data set is described as follows: Toxicity in albino mouse at 30 mg/kg, ip after 0.5 hrs by rotarod test. The conditions noted are these: in vivo. The format is organism-based. On the set-up: dose 30 mg/kg, route intraperitoneal. Summed up:
(§2)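 Neurotoxicity was screened by the standardized rotarod test in the ADD phase I protocol. Adult male albino mice (18–23 g) received compound ip in 30% PEG 400 and 10% water at 0.01 mL/g. Animals were tested 0.5 and 4 h post-dose. Result scored as toxic/tested animals.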
(In general: The rotarod test checks motor coordination on a turning rod.)

Data set [5] concerns Mus musculus. The data set is described as follows: Anticonvulsant activity in albino mouse at 30 mg/kg, ip after 0.5 hrs by PTZ test. On the set-up: dose 30 mg/kg. The class given is functional, organism-based. Summed up: as §1
The test system of data set [6] is Mus musculus. The experiment in a line: Toxicity in albino mouse at 100 mg/kg, ip after 0.5 hrs by rotarod test. The format is organism-based. On the set-up: dose 100 mg/kg, route intraperitoneal. The conditions noted are these: in vivo. The gist of the method:
as §2

The subject of data set [7] is Mus musculus. The experiment in a line: Toxicity in albino mouse at 100 mg/kg, ip after 4 hrs by rotarod test. The format is organism-based. More on the design: dose 100 mg/kg, route intraperitoneal. The conditions noted are these: in vivo. Summed up: as §2
The test system of data set [8] is Mus musculus. The data set is described as follows: Toxicity in albino mouse at 300 mg/kg, ip after 4 hrs by rotarod test. The format is organism-based. On the set-up: dose 300 mg/kg, route intraperitoneal. The conditions noted are these: in vivo. The gist of the method: as §2
Data set [9] has as its system Mus musculus. The data set is described as follows: Anticonvulsant activity in albino mouse at 300 mg/kg, ip after 4 hrs by MES test. The format is functional, organism-based. On the set-up: dose 300 mg/kg. The gist of the method: as §1
The test system of data set [10] is Mus musculus. The data set is described as follows: Anticonvulsant activity in albino mouse at 100 mg/kg, ip after 4 hrs by PTZ test. The format is functional, organism-based. More on the design: dose 100 mg/kg. Summed up:
as §1

Data set [11] has as its system Mus musculus. The experiment in a line: Anticonvulsant activity in albino mouse at 30 mg/kg, ip after 4 hrs by PTZ test. The format is functional, organism-based. More on the design: dose 30 mg/kg. The gist of the method: as §1
In data set [12] the test system is Mus musculus. The data set is described as follows: Toxicity in albino mouse at 300 mg/kg, ip after 0.5 hrs by rotarod test. The class given is organism-based. On the set-up: dose 300 mg/kg, route intraperitoneal. The conditions noted are these: in vivo. Summed up: as §2
Data set [13] has as its system Mus musculus. The data set is described as follows: Toxicity in albino mouse at 30 mg/kg, ip after 4 hrs by rotarod test. The class given is organism-based. On the set-up: dose 30 mg/kg, route intraperitoneal. The conditions noted are these: in vivo. The gist of the method: as §2
The subject of data set [14] is Mus musculus. The data set is described as follows: Anticonvulsant activity in albino mouse at 30 mg/kg, ip after 0.5 hrs by MES test. The format is functional, organism-based. More on the design: dose 30 mg/kg. Summed up:
as §1

For data set [15], the system named is Mus musculus. The data set is described as follows: Anticonvulsant activity in albino mouse at 30 mg/kg, ip after 4 hrs by MES test. On the set-up: dose 30 mg/kg. The class given is functional, organism-based. The gist of the method:
as §1

Data set [16] has as its system Mus musculus. The experiment in a line: Anticonvulsant activity in albino mouse at 100 mg/kg, ip after 4 hrs by MES test. More on the design: dose 100 mg/kg. The format is functional, organism-based. Summed up: as §1
Data set [17] relates to Mus musculus. The experiment in a line: Anticonvulsant activity in albino mouse at 100 mg/kg, ip after 0.5 hrs by MES test. The format is functional, organism-based. On the set-up: dose 100 mg/kg. The gist of the method:
as §1

Data set [18] has as its system Mus musculus. The experiment in a line: Anticonvulsant activity in albino mouse at 300 mg/kg, ip after 0.5 hrs by MES test. The class given is functional, organism-based. More on the design: dose 300 mg/kg. The gist of the method: as §1

On to `COC(=O)CCNS(=O)(=O)NC(=O)OC(C)(C)C`, for which the result in data set [1], in data set [2], in data set [3], in [5], in data set [9] and in [10] was inactive. In addition, the outcome in data set [11], in data set [14], in data set [15], in data set [16] and in data set [17] was inactive. For the same compound, the Activity result in data set [4], in [6], in data set [7], in data set [8], in data set [12] and in data set [13] was “Non-toxic” in each case.
Consider `CCCC(CCC)CN(C(=O)OC(C)(C)C)S(=O)(=O)NCC(=O)OC`, for which the outcome in data set [18], in [1], in data set [2], in [3], in data set [5] and in [10] was inactive. In addition, the outcome in data set [11], in data set [14], in data set [15], in data set [16] and in data set [17] was inactive. Moreover, the Activity entry in [4], in data set [6], in [7], in [8], in data set [12] and in [13] was “Non-toxic” in each case.
For the compound `COC(=O)[C@@H](NS(=O)(=O)N[C@H](C(=O)OC)C(C)C)C(C)C`, the outcome in data set [1], in data set [2], in [3], in [5], in data set [9] and in [10] was inactive. In addition, the outcome in [11], in data set [14], in [15] and in data set [16] was inactive. Further, the Activity result in [4], in data set [6], in [7], in data set [8], in data set [12] and in [13] was “Non-toxic” in each case.
As for `COC(=O)CCNS(=O)(=O)NCc1ccccc1`, the result in data set [1], in [2], in data set [3], in data set [5], in [9] and in data set [10] was inactive. The result in [14], in data set [15] and in data set [16] was inactive. The Activity result in data set [4], in [6], in [7], in data set [8], in data set [12] and in data set [13] was “Non-toxic” throughout.
Consider `COC(=O)CNS(=O)(=O)NCc1ccccc1`, for which the result in [18], in data set [1], in [2], in data set [3], in [5] and in [9] was inactive. Moreover, the outcome in [10], in data set [11], in data set [14], in data set [15], in [16] and in data set [17] was inactive. Further, the Activity entry in [4], in [6], in [7], in data set [8], in data set [12] and in data set [13] was “Non-toxic” throughout.
With `CCCC(CCC)CN(C(=O)OC(C)(C)C)S(=O)(=O)NCCC(=O)OC`, the result in [18], in [1], in data set [2], in data set [3], in [5] and in data set [9] was inactive. Further, the result in data set [10], in data set [11], in [14], in [15], in data set [16] and in [17] was inactive. Also, the Activity entry in data set [4], in data set [6], in [7], in data set [8], in data set [12] and in [13] was “Non-toxic” each time.
Consider `COC(=O)CCNS(=O)(=O)NCCC(=O)OC`, for which the outcome in [1], in [2], in data set [3], in data set [5], in data set [9] and in data set [10] was inactive. In addition, the outcome in [11], in [14], in data set [15] and in data set [16] was inactive. The Activity entry in data set [4], in data set [6], in data set [7], in data set [8], in data set [12] and in data set [13] was “Non-toxic” throughout.
With `COC(=O)[C@H](C)NS(=O)(=O)N[C@@H](C)C(=O)OC`, the outcome in data set [18], in data set [1], in data set [2], in [3], in [5] and in data set [9] was inactive. Further, the outcome in data set [10], in data set [11], in data set [14], in data set [15], in data set [16] and in data set [17] was inactive. Besides, the Activity entry in [4], in data set [6], in [7], in data set [8], in data set [12] and in data set [13] was “Non-toxic” throughout.
For the compound `COC(=O)CNS(=O)(=O)NC(=O)OC(C)(C)C`, the outcome in data set [18], in data set [1], in [2], in data set [3], in data set [5] and in data set [9] was inactive. Also, the result in [10], in [11], in [14], in [15], in [16] and in data set [17] was inactive. The Activity result in data set [4], in data set [6], in data set [7], in data set [8], in data set [12] and in [13] was “Non-toxic” each time.
As to `COC(=O)CCNS(=O)(=O)NC1CCCCC1`, the outcome in data set [18], in data set [9], in [14] and in data set [15] was inactive. Besides, the Activity result in data set [4], in [6], in data set [7], in [8], in [12] and in data set [13] was “Non-toxic” each time.
